21 molecules from ChEMBL document CHEMBL3351751, “Tricyclic pyrazoles part 7. Discovery of potent and selective dihydrothienocyclopentapyrazole derived CB2 ligands” (Eur J Med Chem, 2014) can be followed below.

The target in assay [1] is Cannabinoid receptor 2 (Homo sapiens) (UniProt P34972). The experiment in a line: Inhibition of CB2 receptor in HL60 cells assessed as inhibition of ERK1/2 phosphorylation after 15 mins by Western blotting analysis. It is filed as cell-based. The following applies: HL-60. In general terms: In western blotting, separated proteins are transferred to a membrane and probed.

For another assay, the target named is Cannabinoid receptor 1 (Mus musculus, UniProt P47746). Put plainly: Displacement of [3H]-CP55940 from CD1 mouse brain (minus cerebellum) CB1 receptor by liquid scintillation counting. The assay is classed as tissue-based. The gist of the method: (§1)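 Male CD1 mouse tissue homogenised in ice-cold TME buffer (50 mM Tris–HCl, 1 mM EDTA, 3.0 mM MgCl2, pH 7.4); membranes (30–80 µg protein) incubated with 0.5–1 nM [3H]-CP-55,940, 1 h, 30 °C, with 5 mg/mL fatty acid-free BSA. Non-specific binding with 1 µM CP-55,940. GF/C filtration. Triplicate, ≥5 independent experiments; IC50 by sigmoid fit converted to Ki.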
For orientation: Loss of bound radioactivity is the signal in a displacement assay; it reports binding, not function.

For a further assay, the target named is Cannabinoid receptor 2 (Mus musculus, UniProt P47936). The experiment in a line: Displacement of [3H]-CP55940 from CD1 mouse spleen CB2 receptor by liquid scintillation counting. A digest of the protocol:
as §1

The species named for a further assay is Mus musculus. The experiment in a line: Selectivity ratio of Ki for CD1 mouse brain (minus cerebellum) CB1 receptor to Ki for CD1 mouse spleen CB2 receptor. It is filed as tissue-based.

Molecules are shown by their SMILES. Active and inactive are the calls of the source. The calls are words filed in the database; no cut-off is given here.

Chain of Cannabinoid receptor 2 (Homo sapiens) (P34972 whole entry): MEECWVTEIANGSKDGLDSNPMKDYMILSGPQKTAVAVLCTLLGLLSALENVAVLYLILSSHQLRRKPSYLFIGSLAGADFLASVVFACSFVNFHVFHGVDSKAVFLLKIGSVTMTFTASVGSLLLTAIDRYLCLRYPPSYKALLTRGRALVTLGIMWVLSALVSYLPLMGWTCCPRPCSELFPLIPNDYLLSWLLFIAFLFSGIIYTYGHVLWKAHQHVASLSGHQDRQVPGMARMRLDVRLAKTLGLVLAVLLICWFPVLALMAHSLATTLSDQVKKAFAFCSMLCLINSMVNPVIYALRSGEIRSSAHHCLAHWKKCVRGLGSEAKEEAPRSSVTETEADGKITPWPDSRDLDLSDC
Chain of Cannabinoid receptor 1 (P47746 whole entry): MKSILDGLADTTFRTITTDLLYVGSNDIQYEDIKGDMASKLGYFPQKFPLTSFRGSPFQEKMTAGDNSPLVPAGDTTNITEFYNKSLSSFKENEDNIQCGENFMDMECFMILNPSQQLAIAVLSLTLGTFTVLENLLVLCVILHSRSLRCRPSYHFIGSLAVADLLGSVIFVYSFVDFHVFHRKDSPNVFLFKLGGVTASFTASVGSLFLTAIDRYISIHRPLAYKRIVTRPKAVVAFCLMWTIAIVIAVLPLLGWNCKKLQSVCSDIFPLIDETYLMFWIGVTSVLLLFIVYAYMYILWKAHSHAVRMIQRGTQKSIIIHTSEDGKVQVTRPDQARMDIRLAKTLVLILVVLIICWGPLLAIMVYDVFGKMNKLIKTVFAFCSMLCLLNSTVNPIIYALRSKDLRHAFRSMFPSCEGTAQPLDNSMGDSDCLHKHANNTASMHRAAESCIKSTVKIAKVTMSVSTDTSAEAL
Chain of Cannabinoid receptor 2 (P47936 whole entry): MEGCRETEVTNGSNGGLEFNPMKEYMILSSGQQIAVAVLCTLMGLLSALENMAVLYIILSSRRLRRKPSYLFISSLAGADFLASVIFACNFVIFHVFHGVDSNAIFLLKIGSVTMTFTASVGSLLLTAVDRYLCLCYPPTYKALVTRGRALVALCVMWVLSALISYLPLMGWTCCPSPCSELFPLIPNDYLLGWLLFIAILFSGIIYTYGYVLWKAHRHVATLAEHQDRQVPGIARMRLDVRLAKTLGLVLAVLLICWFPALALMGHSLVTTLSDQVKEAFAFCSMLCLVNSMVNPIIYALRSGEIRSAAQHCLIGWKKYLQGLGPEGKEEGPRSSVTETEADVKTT

Take `Cc1c(C(=O)c2cccc3ccccc23)c2cccc3c2n1[C@H](CN1CCOCC1)CO3`: in assay [1], the inhibition entry was “Active”.

On to `Cc1ccc(Cn2nc(C(=O)NC3C(C)(C)C4CC[C@@]3(C)C4)c3c2-c2c(C)csc2C3)cc1` (stereo partly specified), for which the Ki on Cannabinoid receptor 1 amounted to 420 nM; on Cannabinoid receptor 2, 2.4 nM. The Ratio Ki in the assay filed under Mus musculus was 175. The inhibition result in assay [1] was “Active”.

`Cc1csc2c1-c1c(c(C(=O)NN3CCCC3)nn1-c1ccc(Cl)cc1Cl)C2`: the values for the Ki on Cannabinoid receptor 1 and at Cannabinoid receptor 2 were 4730 nM and 817 nM, respectively. In addition, the Ratio Ki in the assay listed under Mus musculus was found to be 5.8. For the same molecule, the inhibition entry in assay [1] was “Active”.

For `Cc1cc2c(s1)Cc1c(C(=O)NC3C[C@@H](C)CC[C@@H]3C(C)C)nn(-c3ccc(Cl)cc3Cl)c1-2` (stereo partly specified), the Ki at Cannabinoid receptor 1 came to 6.5 nM; at Cannabinoid receptor 2 it was 5.1 nM. Besides, the Ratio Ki in the assay listed under Mus musculus turned out to be 1.3. Moreover, in assay [1], the inhibition entry is “Active”.

For `Cc1cc2c(s1)Cc1c(C(=O)NN3CCCCC3)nn(-c3ccc(Cl)cc3Cl)c1-2`, the values for the Ki at Cannabinoid receptor 1 and at Cannabinoid receptor 2 were 440 nM and 2.3 nM, respectively. Also, the Ratio Ki in the assay filed under Mus musculus came to 191. For the same molecule, the inhibition result in assay [1] was “Active”.

With `Cc1csc2c1-c1c(c(C(=O)NC3CCCCC3)nn1-c1ccc(Cl)cc1Cl)C2`, the Ki at Cannabinoid receptor 1 worked out at 3080 nM; on Cannabinoid receptor 2, 501 nM. Besides, the Ratio Ki in the assay filed under Mus musculus amounted to 6.1. Further, in assay [1], the inhibition entry was “Active”.

As for `Cc1ccc(Cn2nc(C(=O)NC3CCCCC3)c3c2-c2c(C)csc2C3)cc1`, the Ki on Cannabinoid receptor 1 stood at 1980 nM; on Cannabinoid receptor 2 it was 191 nM. The Ratio Ki in the assay filed under Mus musculus was 10.4. The inhibition entry in assay [1] is “Active”.

For the molecule `Cc1ccc(Cn2nc(C(=O)NN3CCOCC3)c3c2-c2c(C)csc2C3)cc1`, the Ki on Cannabinoid receptor 1 was 4500 nM; on Cannabinoid receptor 2, 1760 nM. Moreover, the Ratio Ki in the assay filed under Mus musculus worked out at 2.6. Also, in assay [1], the inhibition entry was “Active”.

Consider `Cc1csc2c1-c1c(c(C(=O)NN3CCCCCC3)nn1-c1ccc(Cl)cc1Cl)C2`, for which the values for the Ki at Cannabinoid receptor 1 and at Cannabinoid receptor 2 were 3800 nM and 321 nM, respectively. Also, the Ratio Ki in the assay filed under Mus musculus was 11.8. In assay [1], the inhibition result was “Active”.

Take `Cc1ccc(Cn2nc(C(=O)NN3CCCC3)c3c2-c2c(C)csc2C3)cc1`: the Ki on Cannabinoid receptor 1 amounted to 4500 nM; at Cannabinoid receptor 2 it was 515 nM. In addition, the Ratio Ki in the assay filed under Mus musculus came out at 8.7. In assay [1], the inhibition entry is “Active”.

For `Cc1csc2c1-c1c(c(C(=O)NC3C[C@@H](C)CC[C@@H]3C(C)C)nn1-c1ccc(Cl)cc1Cl)C2` (stereo partly specified), the results for the Ki on Cannabinoid receptor 1 and on Cannabinoid receptor 2 were 3260 nM and 6.7 nM, respectively. Further, the Ratio Ki in the assay listed under Mus musculus stood at 486. For the same molecule, in assay [1], the inhibition result was “Active”.

On to `Cc1csc2c1-c1c(c(C(=O)NN3CCOCC3)nn1-c1ccc(Cl)cc1Cl)C2`, for which the Ki at Cannabinoid receptor 1 came out at 4700 nM; on Cannabinoid receptor 2, 747 nM. In addition, the Ratio Ki in the assay listed under Mus musculus came to 6.3. Moreover, the inhibition result in assay [1] was “Active”.

Consider `Cc1ccc(Cn2nc(C(=O)NC3C[C@@H](C)CC[C@@H]3C(C)C)c3c2-c2c(C)csc2C3)cc1` (stereo partly specified), for which the Ki at Cannabinoid receptor 1 came to 160 nM; on Cannabinoid receptor 2, 2.7 nM. For the same molecule, the Ratio Ki in the assay filed under Mus musculus was determined as 59.3. In assay [1], the inhibition result was “Active”.

With `Cc1csc2c1-c1c(c(C(=O)NC3C(C)(C)C4CC[C@@]3(C)C4)nn1-c1ccc(Cl)cc1Cl)C2` (stereo partly specified), the Ki worked out at 2240 nM at Cannabinoid receptor 1 and 5.3 nM on Cannabinoid receptor 2. Further, in the assay listed under Mus musculus, the Ratio Ki turned out to be 424. Moreover, the inhibition entry in assay [1] is “Active”.

With `Cc1ccc(Cn2nc(C(=O)NN3CCCCC3)c3c2-c2c(C)csc2C3)cc1`, the Ki at Cannabinoid receptor 1 came to 377 nM; at Cannabinoid receptor 2, 125 nM. Moreover, the Ratio Ki in the assay listed under Mus musculus amounted to 3. Moreover, the inhibition entry in assay [1] was “Active”.

In the case of `Cc1csc2c1-c1c(c(C(=O)NN3CCCCC3)nn1-c1ccc(Cl)cc1Cl)C2`, the Ki on Cannabinoid receptor 1 came to 3920 nM; on Cannabinoid receptor 2 it was 578 nM. Moreover, the Ratio Ki in the assay listed under Mus musculus worked out at 6.8. Besides, the inhibition result in assay [1] was “Active”.

In the case of `Cc1cc2c(s1)Cc1c(C(=O)NC3CCCCC3)nn(-c3ccc(Cl)cc3Cl)c1-2`, the Ki at Cannabinoid receptor 1 worked out at 447 nM; at Cannabinoid receptor 2, 7.2 nM. In addition, in the assay listed under Mus musculus, the Ratio Ki stood at 62.1. Further, the inhibition result in assay [1] was “Active”.

Consider `Cc1ccc(Cn2nc(C(=O)NN3CCCCCC3)c3c2-c2c(C)csc2C3)cc1`, for which the Ki at Cannabinoid receptor 1 came to 1280 nM; at Cannabinoid receptor 2, 69 nM. In the assay filed under Mus musculus, the Ratio Ki was found to be 18.5. Also, in assay [1], the inhibition entry is “Active”.

Consider `Cc1ccc(Cn2nc(C(=O)NC3C[C@@H](C)CC[C@@H]3C(C)C)c3c2-c2cc(C)sc2C3)cc1` (stereo partly specified), for which the Ki is 180 nM at Cannabinoid receptor 1 and 4.8 nM at Cannabinoid receptor 2. In addition, the Ratio Ki in the assay filed under Mus musculus is 37.5. Also, the inhibition result in assay [1] is “Active”.

As to `Cc1cc2c(s1)Cc1c(C(=O)NN3CCCC3)nn(-c3ccc(Cl)cc3Cl)c1-2`, the Ki at Cannabinoid receptor 1 worked out at 1390 nM; on Cannabinoid receptor 2, 38.3 nM. In addition, in the assay listed under Mus musculus, the Ratio Ki amounted to 36.2. Besides, in assay [1], the inhibition entry is “Active”.

With `Cc1cc2c(s1)Cc1c(C(=O)NN3CCCCCC3)nn(-c3ccc(Cl)cc3Cl)c1-2`, the values for the Ki at Cannabinoid receptor 1 and at Cannabinoid receptor 2 were 442 nM and 1.1 nM, respectively. For the same molecule, the Ratio Ki in the assay listed under Mus musculus was found to be 402. Also, the inhibition entry in assay [1] is “Active”.

What is called Ki is a dissociation constant, usually derived from enzyme kinetics or from competition with a known ligand.
